Laboratory results from ChEMBL document CHEMBL3232903, “New pyrazolobenzothiazine derivatives as hepatitis C virus NS5B polymerase palm site I inhibitors” (J Med Chem, 2014).

Experiments:
[1] = Selectivity index, ratio of CC50 for human Huh5-2 cells to EC50 for HCV genotype 1b I389luc-ubi-neo/NS3-3'/5.1 replicon infected in human Huh5-2 cells; design: species or system Huh-5-2
[2] = tested on: Hepatitis C virus; assay: Antiviral activity against HCV genotype 1b I389luc-ubi-neo/NS3-3'/5.1 replicon infected in human Huh5-2 cells assessed as inhibition of virus replication by luciferase assay; type: functional, cell-based, Hepacivirus hominis; settings: Huh-5-2
[3] = Inhibition of RNA-dependent RNA polymerase activity of HCV genotype 1b HC-J4 recombinant N-terminal histidine tagged C-terminal 21 aminoacids truncated NS5B polymerase after 1 hr by standard primer dependent elongation assay; design: species or system Hepatitis C virus isolate HC-J4
In short: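 Recombinant NS5BCΔ21 genotype 1b in a primer-dependent elongation assay. IC50 is the concentration halving enzyme activity in vitro; mean ± SD of two independent experiments in duplicate.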

[4] = Cytostatic activity against human Huh5-2 cells carrying HCV genotype 1b I389luc-ubi-neo/NS3-3'/5.1 replicon assessed as reduction in metabolic activity after 72 hrs by MTS assay; type: ADME, cell-based, Huh-5-2; settings: for CC50: huh-5-2, 72 h
In short: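 Replicon-bearing Huh-5-2 cells run in parallel with the antiviral read-out; CC50 is the concentration halving MTS bioreduction to formazan, taken as the antimetabolic effect on host cells; mean ± SD from at least three dose–response curves.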

[5] = tested on: Hepatitis C virus isolate HC-J4; assay: Inhibition of RNA-dependent RNA polymerase activity of HCV genotype 1b HC-J4 recombinant N-terminal histidine tagged C-terminal 21 aminoacids truncated NS5B polymerase at 50 uM after 1 hr by standard primer dependent elongation assay
In short: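 Recombinant NS5BCΔ21 genotype 1b in a primer-dependent elongation assay. […] IC50 is the concentration halving enzyme activity in vitro; mean ± SD of two independent experiments in duplicate.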

[6] = Cytotoxicity against human Huh5-2 cells carrying HCV genotype 1b I389luc-ubi-neo/NS3-3'/5.1 replicon assessed as cell morphological changes after 72 hrs by microscopic analysis; type: cell-based; settings: huh-5-2, 72 h
In short: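 Huh-5-2 replicon cells examined by microscopy for changes in cell morphology after 72 h of compound treatment.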

[7] = Induction of steatosis in human Huh-9-13 cells assessed as intracellular accumulation of […] lipids at 100 uM by Nile Red staining; type: cell-based

## CN1c2c(C(=O)Nc3ccc(NS(C)(=O)=O)cc3)nn(-c3ccccc3C(F)(F)F)c2-c2ccccc2S1(=O)=O
[1]
  Ratio CC50/EC50: >7
[2]
  EC50: 25 µM
[3]
  IC50: > 50 µM
[4]
  CC50: > 169 µM
[5]
  inhibition: < 50%
[6]
  Activity: Toxic

## Cc1ccc(-n2nc(C(=O)Nc3ccc(NS(C)(=O)=O)cc3)c3c2-c2ccccc2S(=O)(=O)N3C)cc1C
[1]
  Ratio CC50/EC50: >29
[2]
  EC50: 6.2 µM
  EC90: 20 µM
[3]
  IC50: > 50 µM
[4]
  CC50: > 181 µM
[5]
  inhibition: < 50%
[6]
  Activity: Toxic

## CN1c2c(C(=O)Nc3ccc(NS(C)(=O)=O)cc3)nn(C3CCCCC3)c2-c2ccccc2S1(=O)=O
[1]
  Ratio CC50/EC50: 9.7
[2]
  EC50: 4.5 µM
  EC90: 11 µM
[3]
  IC50: 43 µM
[4]
  CC50: 44 µM
[5]
  inhibition: > 50%
[6]
  Activity: Toxic

## CN1c2c(C(=O)Nc3ccc(NS(C)(=O)=O)cc3)nn(-c3ccc(Cl)cc3)c2-c2ccccc2S1(=O)=O
[1]
  Ratio CC50/EC50: >28
[2]
  EC50: 8.1 µM
  EC90: 23.3 µM
[3]
  IC50: 7.9 µM
[7]
  Activity: Toxic
[4]
  CC50: > 224 µM
[5]
  inhibition: > 50%
[6]
  Activity: Non-toxic

## COc1cccc(-n2nc(C(=O)Nc3ccc(NS(C)(=O)=O)cc3)c3c2-c2ccccc2S(=O)(=O)N3C)c1
[1]
  Ratio CC50/EC50: >16
[2]
  EC50: 11 µM
[3]
  IC50: > 50 µM
[4]
  CC50: > 181 µM
[5]
  inhibition: < 50%
[6]
  Activity: Toxic

## CN1c2c(C(=O)Nc3ccc(OCC(N)=O)cc3)nn(-c3cccc(F)c3)c2-c2ccccc2S1(=O)=O
[1]
  Ratio CC50/EC50: >13
[2]
  EC50: 15 µM
  EC90: 34 µM
[3]
  IC50: > 50 µM
[4]
  CC50: > 192 µM
[5]
  inhibition: < 50%
[6]
  Activity: Toxic

## Cc1ccc(-n2nc(C(=O)Nc3ccc(NS(C)(=O)=O)cc3)c3c2-c2ccccc2S(=O)(=O)N3C)cc1Cl
[1]
  Ratio CC50/EC50: >25
[2]
  EC50: 7 µM
  EC90: 37 µM
[3]
  IC50: 8 µM
[4]
  CC50: > 175 µM
[5]
  inhibition: > 50%
[6]
  Activity: Toxic

## CN1c2c(C(=O)Nc3ccc(NS(C)(=O)=O)cc3)nn(-c3ccccc3Br)c2-c2ccccc2S1(=O)=O
[1]
  Ratio CC50/EC50: 8.9
[2]
  EC50: 12 µM
[3]
  IC50: 26.5 µM
[4]
  CC50: 107 µM
[5]
  inhibition: > 50%
[6]
  Activity: Toxic

## CN1c2c(C(=O)Nc3ccc(NS(C)(=O)=O)cc3)nn(-c3ccccc3Cl)c2-c2ccccc2S1(=O)=O
[1]
  Ratio CC50/EC50: >30
[2]
  EC50: 7.4 µM
  EC90: 20.8 µM
[3]
  IC50: 17.8 µM
[4]
  CC50: > 224 µM
[5]
  inhibition: > 50%
[6]
  Activity: Toxic

## CN1c2c(C(=O)Nc3ccc(NS(C)(=O)=O)cc3)nn(-c3cccc(C(F)(F)F)c3)c2-c2ccccc2S1(=O)=O
[1]
  Ratio CC50/EC50: >28
[2]
  EC50: 7.7 µM
  EC90: 33.2 µM
[3]
  IC50: 23.7 µM
[4]
  CC50: > 211 µM
[5]
  inhibition: > 50%
[6]
  Activity: Toxic

## CN1c2c(NC(=O)c3ccc(NS(C)(=O)=O)cc3)nn(-c3cccc(F)c3)c2-c2ccccc2S1(=O)=O
[1]
  Ratio CC50/EC50: 2.3
[2]
  EC50: 80.8 µM
[3]
  IC50: > 50 µM
[4]
  CC50: 160 µM
[5]
  inhibition: < 50%
[6]
  Activity: Toxic

## CN1c2c(C(=O)Nc3ccccc3)nn(-c3cccc(F)c3)c2-c2ccccc2S1(=O)=O
[1]
  Ratio CC50/EC50: 12
[2]
  EC50: 4.5 µM
[3]
  IC50: > 50 µM
[4]
  CC50: 56 µM
[5]
  inhibition: < 50%
[6]
  Activity: Toxic

## CN1c2c(C(=O)Nc3ccc(NS(C)(=O)=O)cc3)n[nH]c2-c2ccccc2S1(=O)=O
[1]
  Ratio CC50/EC50: 2.5
[2]
  EC50: 88.2 µM
  EC90: 65.2 µM
[3]
  IC50: > 50 µM
[4]
  CC50: 155 µM
[5]
  inhibition: < 50%
[6]
  Activity: Toxic

## CN1c2c(C(=O)Nc3ccc(NS(C)(=O)=O)cc3)nn(-c3cccc(F)c3)c2-c2ccccc2S1(=O)=O
[4]
  CC50 at 72 h: > 370 µM

## Cc1cccc(-n2nc(C(=O)Nc3ccc(NS(C)(=O)=O)cc3)c3c2-c2ccccc2S(=O)(=O)N3C)c1
[1]
  Ratio CC50/EC50: >46
[2]
  EC50: 5.1 µM
  EC90: 11.8 µM
[3]
  IC50: 21.2 µM
[4]
  CC50: > 233 µM
[5]
  inhibition: > 50%
[6]
  Activity: Toxic

## CN1c2c(C(=O)Nc3ccc(NS(C)(=O)=O)cc3)nn(-c3ccc(Cl)c(Cl)c3)c2-c2ccccc2S1(=O)=O
[1]
  Ratio CC50/EC50: >17
[2]
  EC50: 9.7 µM
[3]
  IC50: 2.7 µM
[4]
  CC50: > 168 µM
[5]
  inhibition: > 50%
[6]
  Activity: Toxic

## CN1c2c(C(=O)Nc3ccc(NS(C)(=O)=O)cc3)nn(-c3ccc(Cl)c(C(F)(F)F)c3)c2-c2ccccc2S1(=O)=O
[1]
  Ratio CC50/EC50: >25
[2]
  EC50: 6.4 µM
[3]
  IC50: > 50 µM
[4]
  CC50: > 160 µM
[5]
  inhibition: < 50%
[6]
  Activity: Toxic

## CN1c2c(C(=O)Nc3ccc(NS(C)(=O)=O)cc3)nn(-c3ccc(C(F)(F)F)cc3)c2-c2ccccc2S1(=O)=O
[1]
  Ratio CC50/EC50: >23
[2]
  EC50: 7.3 µM
  EC90: 31.2 µM
[3]
  IC50: 36.3 µM
[4]
  CC50: > 169 µM
[5]
  inhibition: > 50%
[6]
  Activity: Toxic

## Cc1ccccc1-n1nc(C(=O)Nc2ccc(NS(C)(=O)=O)cc2)c2c1-c1ccccc1S(=O)(=O)N2C
[1]
  Ratio CC50/EC50: >16
[2]
  EC50: 14.3 µM
[3]
  IC50: 30.8 µM
[4]
  CC50: > 233 µM
[5]
  inhibition: > 50%
[6]
  Activity: Toxic

## CN1c2c(C(=O)Nc3ccc(NS(C)(=O)=O)cc3)nn(-c3ccc(Br)cc3)c2-c2ccccc2S1(=O)=O
[1]
  Ratio CC50/EC50: >22
[2]
  EC50: 7.4 µM
  EC90: 21 µM
[3]
  IC50: 12.1 µM
[4]
  CC50: > 166 µM
[5]
  inhibition: > 50%
[6]
  Activity: Toxic

## COc1ccc(-n2nc(C(=O)Nc3ccc(NS(C)(=O)=O)cc3)c3c2-c2ccccc2S(=O)(=O)N3C)cc1
[1]
  Ratio CC50/EC50: >28
[2]
  EC50: 8.1 µM
  EC90: 25 µM
[3]
  IC50: > 50 µM
[4]
  CC50: > 226 µM
[5]
  inhibition: < 50%
[6]
  Activity: Non-toxic

## CN1c2c(C(=O)Nc3ccc(NS(C)(=O)=O)cc3)nn(-c3ccc(F)c(F)c3)c2-c2ccccc2S1(=O)=O
[1]
  Ratio CC50/EC50: 9.9
[2]
  EC50: 13.9 µM
[3]
  IC50: 25.4 µM
[4]
  CC50: 138 µM
[5]
  inhibition: > 50%
[6]
  Activity: Toxic

## Cc1ccc(-n2nc(C(=O)Nc3ccc(NS(C)(=O)=O)cc3)c3c2-c2ccccc2S(=O)(=O)N3C)cc1
[1]
  Ratio CC50/EC50: 39
[2]
  EC50: 4.8 µM
  EC90: 19.6 µM
[3]
  IC50: 14.7 µM
[4]
  CC50: > 186 µM
[5]
  inhibition: > 50%
[6]
  Activity: Non-toxic

## CN1c2c(C(=O)Nc3ccc(NS(C)(=O)=O)cc3)nn(-c3cccc(Br)c3)c2-c2ccccc2S1(=O)=O
[1]
  Ratio CC50/EC50: >20
[2]
  EC50: 8.3 µM
  EC90: 26 µM
[3]
  IC50: 7.7 µM
[4]
  CC50: > 166 µM
[5]
  inhibition: > 50%
[6]
  Activity: Toxic
